Measurements from different studies.
Organism: Trypanosoma cruzi
Effect on: parasite growth
Setting: intracellular, amastigote

Structure (SMILES)	test	system	setting	quantity	result
O=C(N[C@@H](Cc1ccccc1)C(=O)c1nccs1)[C@H](Cc1ccccc1)NC(=O)N1CCOCC1		TULAHUEN		IC50	31.7 µM
Cc1ccc2nc(-c3ccc(F)c(F)c3)c(CN3CCC(Cc4ccccc4)CC3)n2c1		TULAHUEN	6 days	EC90	4.7 µM
COc1ccc(Nc2nc(-c3ccco3)nc3ccccc23)cc1	imaging	U2OS		IC50	11.4 µM
O=C(N[C@H](Cc1c[nH]c2ccccc12)C(=O)Nc1ccncc1)c1ccc(-c2cc(F)ccc2F)cc1F	imaging	C2C12	72 h	EC50	0.0013 µM
COc1ccc(Nc2nc(-c3ccncc3)nc3ccccc23)cc1	imaging	U2OS		IC50	24.5 µM
COC(=O)c1ccc(NCc2cncn2Cc2ccccc2Cl)cc1-c1ccccc1		mouse Fibroblast		EC50	0.1 to 1 µM
O=C(N[C@@H](Cc1ccccc1)C(=O)c1cn(COCc2ccccc2)nn1)[C@H](Cc1ccccc1)NC(=O)N1CCOCC1		TULAHUEN		IC50	32.2 µM
c1ccc(C2CCN(c3nc(-c4ccco4)nc4ccccc34)C2)nc1 (stereo not shown)	imaging	U2OS		IC50	50 µM
COC(=O)c1ccc(NCc2cncn2Cc2ccccc2[N+](=O)[O-])cc1-c1ccccc1		mouse Fibroblast		EC50	0.1 to 1 µM
O=C(Cn1ccnc1[N+](=O)[O-])NCc1ccccc1		TULAHUEN	6 days	EC90	1.64 µM
